NR3A LBD binder – NR3A (human) ligand-binding domain modulation; NR3A LBD differential scanning fluorimetry, Tm shift; 0% = protein alone, 100% = glycine-bound protein; Tm shift relative to glycine control, % at 25 µM; 340,000 tested, 2.5% active; AID 1259313;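 active means melting temperature shift of at least 10% of the positive control shift, at one fixed dose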
CHOP inhibitor – blocks CHOP induction under ER stress | CHO-K1 CHOP-promoter luciferase, tunicamycin-induced, 15-18 h | inhibition, % at 10 µM | 220,000 tested, 3.8% active;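 active means compounds that reduced the stress-induced luciferase reporter signal by more than about 70% of percent inhibition, limit read from the data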;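 further: 0% = tunicamycin plus vehicle and 100% = wells without tunicamycin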
EBV gp42 inh – inhibitors of Epstein-Barr virus glycoprotein 42 | Fluorescence polarization binding assay, mP read-out | inhibition, % (tested at 21.74 µM) | 220,000 tested, 0.42% active; in the data active means inhibition above about 50%
Target sequence (Q1HVG2 whole entry, looked up): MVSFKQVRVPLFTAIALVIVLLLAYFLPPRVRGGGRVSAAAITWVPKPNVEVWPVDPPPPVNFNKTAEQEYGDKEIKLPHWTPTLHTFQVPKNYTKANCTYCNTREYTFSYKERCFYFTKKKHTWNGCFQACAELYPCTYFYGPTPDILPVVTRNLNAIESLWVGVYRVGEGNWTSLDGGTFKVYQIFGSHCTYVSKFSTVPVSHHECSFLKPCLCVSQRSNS
Tb MetRS inh – Trypanosoma brucei MetRS inhibition. purified T. brucei MetRS, ATP depletion, Kinase-Glo luminescence. inhibition, % at 11.9 µM. 360,000 tested, 0.4% active;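 active means inhibition above a per-plate cutoff of the control wells' mean inhibition plus 3 SD, cut at about 5.5% in these data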;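 further: 0% = DMSO wells median and 100% = median of wells with control inhibitor compound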
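Dosing: 11.9 µM compound single dose, 0.9% DMSO; Assay system: purified T. brucei MetRS enzyme; Measured by: Kinase-Glo luciferase luminescence reporting remaining unconsumed ATP; Schedule: 15 min plus 2 h at 25 °C.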
WT yeast gro inh – growth inhibition of WT yeast, mitochondrial fusion screen. mitochondrial fusion phenotypic screen, WT strain. inhibition, % at 10 µM. 190,000 tested, 2.1% active; in the data active means inhibition above about 58%; tested in S. cerevisiae
MPTP block – permeability transition pore inhibition; isolated mouse mitochondria, Ca2+ swelling absorbance, 30 min; inhibition, % at 10 µM; 360,000 tested, 1.4% active;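 active means inhibition of 50% or more, scaled per plate between neutral and stimulator controls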;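 further: 0% = DMSO wells given calcium and 100% = 1 mM EGTA wells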
* = called active by the depositor. An excerpt weighted towards active compounds, which were near 6.4% of everything screened.

Results for CC(=O)c1ccc(NC(=S)NC(=O)/C=C/c2ccccc2)cc1 ?
NR3A LBD binder: 3.6; Tb MetRS inh: 1.6; MPTP block: 2.4

How did Cc1ccc(-c2cc(O)cc3sc(=O)oc23)cc1C do in these assays?
NR3A LBD binder: 10.4*; CHOP inhibitor: 20.4; EBV gp42 inh: 6.9; Tb MetRS inh: 0.2; MPTP block: 5.0

What do the screens show for `CC1=CC(=O)Nc2cncnc2N1`?
NR3A LBD binder: -1.6; Tb MetRS inh: -0.4; MPTP block: -1.0

Results for COc1ccccc1NS(=O)(=O)c1ccc(Cl)c(NC(=O)c2sc3cc(Cl)ccc3c2Cl)c1 ?
NR3A LBD binder: -0.8; CHOP inhibitor: 12.2; EBV gp42 inh: 0.8; Tb MetRS inh: -0.7; WT yeast gro inh: 13.6; MPTP block: -0.3

How did O=C(/C=C/c1ccco1)NC(=S)Nc1ccc(N2CCOCC2)c(Cl)c1 do in these assays?
NR3A LBD binder: -3.4; CHOP inhibitor: 74.6*; EBV gp42 inh: 0.8; Tb MetRS inh: -1.0; WT yeast gro inh: 20.8; MPTP block: 1.4

How did C[C@@H]1CC=C[C@H]2[C@H]1C(=O)N(Cc1ccccc1)[C@H]2c1ccc(F)c(Br)c1 do in these assays?
CHOP inhibitor: 76.4*; EBV gp42 inh: 0.0

Results for COc1ccc(N2CCN(S(=O)(=O)c3c(C)n(C)c(=O)n(C)c3=O)CC2)cc1 ?
NR3A LBD binder: 11.1*; Tb MetRS inh: -0.5; MPTP block: -0.3

How did COC(=O)c1sc(-c2ccccc2)cc1NC(=O)C1CC1 do in these assays?
NR3A LBD binder: 0.6; CHOP inhibitor: 3.7; EBV gp42 inh: 1.8; Tb MetRS inh: -0.1; WT yeast gro inh: 39.0; MPTP block: 4.4

What do the screens show for `CCC(=O)n1nc(-c2ccccc2)nc1NCc1ccccc1`?
NR3A LBD binder: 1.0; CHOP inhibitor: 93.3*; EBV gp42 inh: -2.5; Tb MetRS inh: 0.4; WT yeast gro inh: 16.7; MPTP block: -0.5

How did Cc1cc(OCC(F)(F)C(F)(F)C(F)(F)C(F)(F)C(F)(F)C(F)F)nc(N)n1 do in these assays?
NR3A LBD binder: -6.4; CHOP inhibitor: 90.7*; EBV gp42 inh: 4.0; Tb MetRS inh: -0.5; WT yeast gro inh: 16.2; MPTP block: 44.8

What do the screens show for `Cc1ccc(C(=O)CCC(=O)Nc2cccc(C(F)(F)F)c2)cc1C`?
NR3A LBD binder: -0.1; Tb MetRS inh: -0.5; MPTP block: -0.6

Results for COc1ccccc1N1CCN(C(=O)c2cc(=O)c3ccc(C)cc3o2)CC1 ?
NR3A LBD binder: -0.4; Tb MetRS inh: -0.1; MPTP block: 1.0

What do the screens show for `O=C(N1CCOCC1)N1CCN(C(c2ccccc2)c2ccccc2)CC1`?
NR3A LBD binder: 0.1; CHOP inhibitor: -13.0; EBV gp42 inh: -15.8; Tb MetRS inh: 0.5; WT yeast gro inh: 95.1*; MPTP block: -2.5

How did CC1(C)Cc2ccccc2C(=NCC(=O)O)N1 do in these assays?
NR3A LBD binder: 2.6; CHOP inhibitor: -16.1; EBV gp42 inh: -10.7; Tb MetRS inh: -0.2; WT yeast gro inh: -16.9; MPTP block: -2.2

Results for Cc1ccc2c(Cl)c(C(=O)NCCc3ccccc3)sc2c1 ?
NR3A LBD binder: -1.6; CHOP inhibitor: 9.1; EBV gp42 inh: -20.5; Tb MetRS inh: 0.2; WT yeast gro inh: -3.9; MPTP block: 2.9

How did COC(Cn1cc(C)c(=O)[nH]c1=O)OC do in these assays?
NR3A LBD binder: -1.5; CHOP inhibitor: 20.7; EBV gp42 inh: -3.6; Tb MetRS inh: -0.8; WT yeast gro inh: -6.3; MPTP block: -4.0

Results for CCOc1ccc(NC(=O)CSc2nnc(COc3c(C)cccc3C)o2)cc1 ?
NR3A LBD binder: 1.7; CHOP inhibitor: 87.0*; EBV gp42 inh: 8.0; Tb MetRS inh: -0.4; WT yeast gro inh: -1.8; MPTP block: 0.7

What do the screens show for `O=C(Nc1cccnc1)c1sc(Nc2ccccc2)nc1-c1ccccc1`?
NR3A LBD binder: 27.1*; CHOP inhibitor: -22.5; EBV gp42 inh: 9.8; Tb MetRS inh: 0.2; WT yeast gro inh: -9.4; MPTP block: -1.4

Results for O=C1CNC(=S)N1Cc1ccc(F)cc1 ?
NR3A LBD binder: 72.0*; Tb MetRS inh: -0.4; MPTP block: 1.2

How did Cn1c(-c2ccc(Br)o2)nc2ccccc21 do in these assays?
NR3A LBD binder: -8.3; CHOP inhibitor: 40.5; EBV gp42 inh: -15.0; Tb MetRS inh: -2.6; WT yeast gro inh: 36.9; MPTP block: 17.2

What do the screens show for `CCOC(=O)c1oc2ccc(S(=O)(=O)n3nc(-c4ccc(Cl)cc4)cc3N)cc2c1C`?
NR3A LBD binder: 2.8; CHOP inhibitor: 34.3; EBV gp42 inh: -8.7; Tb MetRS inh: -0.3; WT yeast gro inh: 18.1; MPTP block: 6.3

How did COc1ccccc1-n1c(-c2ccc(NS(C)(=O)=O)cc2)n[nH]c1=S do in these assays?
NR3A LBD binder: 0.7; CHOP inhibitor: 93.3*; EBV gp42 inh: -11.7; Tb MetRS inh: -0.2; WT yeast gro inh: -3.0; MPTP block: -1.6

Results for COc1cccc(-c2cc3nc(-c4ccccc4)cc(N4CCCC(O)C4)n3n2)c1 (stereo not given) ?
NR3A LBD binder: 9.9; CHOP inhibitor: 20.7; EBV gp42 inh: -9.7; Tb MetRS inh: -0.6; WT yeast gro inh: 69.2*; MPTP block: 1.9

How did COc1ccc(-c2c(C)nn3c(-c4ccccc4)cc(C)nc23)cc1 do in these assays?
NR3A LBD binder: 15.3*; CHOP inhibitor: 32.7; EBV gp42 inh: -3.2; Tb MetRS inh: 0.5; WT yeast gro inh: 18.2; MPTP block: 4.0

How did N#CC1=C(N)NC(SCc2ccc(Cl)cc2)=C(C#N)C12CCCCC2 do in these assays?
NR3A LBD binder: 6.0; CHOP inhibitor: 61.4; EBV gp42 inh: 17.7; Tb MetRS inh: -0.3; WT yeast gro inh: 10.9; MPTP block: 15.9

Results for CCOc1ccccc1NC(=O)NC1(C(=O)N2CCN3CCCC3C2)CCCCC1 (stereo not given) ?
NR3A LBD binder: 0.3; CHOP inhibitor: 21.1; EBV gp42 inh: -7.4; Tb MetRS inh: -0.2; WT yeast gro inh: 1.2; MPTP block: 0.1

How did COc1ccc(-c2cc3nc(C)n(N)c(=O)c3s2)cc1 do in these assays?
NR3A LBD binder: -0.6; CHOP inhibitor: 101.7*; EBV gp42 inh: -5.5; Tb MetRS inh: -2.9; MPTP block: 1.9

Results for CCC(CC)C(=O)c1c[nH]c(C(=O)NCc2ccco2)c1 ?
NR3A LBD binder: 1.2; CHOP inhibitor: 5.6; EBV gp42 inh: -4.9; Tb MetRS inh: -0.5; WT yeast gro inh: 61.1*; MPTP block: 0.1

How did Cc1cc(NC(=O)c2ccc(NC(=O)c3cccs3)cc2)no1 do in these assays?
NR3A LBD binder: 14.5*; CHOP inhibitor: 41.7; EBV gp42 inh: -21.0; Tb MetRS inh: -0.5; WT yeast gro inh: -5.1; MPTP block: -2.9

How did COc1cc(/C=N\Nc2ccc([N+](=O)[O-])cc2)ccc1OCC(=O)Nc1ccc(C)c(C)c1 do in these assays?
NR3A LBD binder: 16.5*; CHOP inhibitor: 78.0*; EBV gp42 inh: -80.6; Tb MetRS inh: -0.3; WT yeast gro inh: 0.7; MPTP block: 3.5
